Source: ChEMBL document CHEMBL3112487, “Synthesis and antifungal activity of ASP9726, a novel echinocandin with potent Aspergillus hyphal growth inhibition” (2014)
≈ marks a conversion by molar mass, not a printed value. Calls of active or inactive are those of the source. The rule behind the calls is not given here.

Assays:
[1] = tested on: Aspergillus fumigatus; assay: Antifungal activity against Aspergillus fumigatus 20030 in ICR mouse invasive pulmonary aspergillosis model assessed as survival rate at 3 mg/kg, iv qd administered for 10 days measured on day 11 relative to control; format: functional
[2] = tested on: Aspergillus fumigatus; assay: Antifungal activity against Aspergillus fumigatus 20030 in ICR mouse invasive pulmonary aspergillosis model assessed as survival rate at 1.5 mg/kg, iv qd administered for 10 days measured on day 11 relative to control; format: functional
[3] = tested on: Aspergillus fumigatus; assay: Antifungal activity against Aspergillus fumigatus 20024 in human serum assessed as formation of small, rounded and compact microcolonies with severely stunted hypha at 4 fold MEC after 48 hrs by microscopic analysis; format: functional, organism-based
[4] = tested on: Nakaseomyces glabratus; assay: Antifungal activity against echinocandin-resistant Candida glabrata FP2307 in human serum assessed as hyphal growth inhibition after 48 hrs by microscopic analysis; format: functional
In short: (§1)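 Susceptibility testing followed CLSI M27-A3 or M38-A2 standards, using human serum as the growth medium. Fungi were exposed to drug and incubated at 37 °C under 5% CO2 for 48 h.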

[5] = tested on: Candida parapsilosis; assay: Antifungal activity against Candida parapsilosis 20009 in human serum assessed as hyphal growth inhibition after 48 hrs by microscopic analysis; format: functional; conditions: Lodderomyces parapsilosis, 20009, Serum; in short: as §1
[6] = tested on: Candida albicans; assay: Antifungal activity against Candida albicans 20015 in human serum assessed as hyphal growth inhibition after 48 hrs by microscopic analysis; format: functional; conditions: Candida albicans, 20015, Serum; in short: as §1
[7] = tested on: Aspergillus fumigatus; assay: Antifungal activity against Aspergillus fumigatus 20024 in human serum assessed as hyphal growth inhibition after 48 hrs by microscopic analysis; format: functional; conditions: Aspergillus fumigatus, 20024, Serum; in short: as §1
[8] = tested on: Aspergillus fumigatus; assay: Antifungal activity against Aspergillus fumigatus 20024 in human serum assessed as formation of large microcolonies with elongated hypha in all direction at 4 fold MEC after 48 hrs by microscopic analysis; format: functional, organism-based

| SMILES | survival at 3 mg/kg [1] | survival at 1.5 mg/kg [2] | Activity [3] | MIC [4] | MIC [5] | MIC [6] | MIC [7] | Activity [8] |
| --- | --- | --- | --- | --- | --- | --- | --- | --- |
| COc1cc(C[C@@H](O)[C@@H]2NC(=O)[C@@H]3C[C@@H](O)CN3C(=O)[C@H]([C@@H](C)O)NC(=O)[C@@H](NC[C@H]3CC[C@H](c4nnc(-c5ccc(N6CCC(OC)(C7CCCCC7)CC6)cc5)s4)CC3)C[C@@H](O)CNC(=O)[C@@H]3[C@@H](O)[C@@H](C)CN3C(=O)[C@H]([C@H](O)CCNC(CO)CO)NC2=O)ccc1O | 70% | 40% | Active | 2 µg/mL (≈ 1.48 µM) | 4 µg/mL (≈ 2.96 µM) | 0.25 µg/mL (≈ 0.185 µM) | 0.25 µg/mL (≈ 0.185 µM) | – |
| CC[C@H](C)C[C@H](C)CCCCCCCCC(=O)N[C@H]1C[C@@H](O)[C@@H](NCCN)NC(=O)[C@@H]2[C@@H](O)CCN2C(=O)[C@H]([C@H](O)CCN)NC(=O)[C@H]([C@H](O)[C@@H](O)c2ccc(O)cc2)NC(=O)[C@@H]2C[C@@H](O)CN2C(=O)[C@H]([C@@H](C)O)NC1=O [CASPOFUNGIN] | 20% | 10% | – | > 64 µg/mL | 64 µg/mL (≈ 58.5 µM) | 0.25 µg/mL (≈ 0.229 µM) | 0.5 µg/mL (≈ 0.457 µM) | inactive |
